Experimental data as given in ChEMBL document CHEMBL4330063, “New naphthopyran analogues of LY290181 as potential tumor vascular-disrupting agents” (Eur J Med Chem, 2019).
Activity calls are given as the source filed them. The calls are words filed in the database; no cut-off is given here.

Columns and labels:
Chorioallantoic membrane [1] = experiment: Antiangiogenic activity in Leghorn chicken embryo chorioallantoic membrane assessed as reduction in blood vessel area at 10 nmol after 6 hrs by light microscopic analysis relative to control; type: functional, tissue-based; parameters: scale not given: the % may be the effect or the level left; conditions: Gallus gallus
Procedure, shortened: (§1)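 The CAM assay was run with topical application into a silicon foil ring atop the CAM of fertilized chicken eggs. Area covered by blood vessels was quantified by fractal analysis relative to control.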

Chorioallantoic membrane [2] = experiment: Antiangiogenic activity in Leghorn chicken embryo chorioallantoic membrane assessed as induction of hemorrhages at 10 nmol after 6 hrs by light microscopic analysis; type: functional, tissue-based; conditions: Gallus gallus
Procedure, shortened: (§2)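 Fertilized chicken eggs, CAM assay. Compound was applied topically into a small silicon foil ring placed on the CAM. The membrane and its extraembryonal blood vessels were monitored over 24 h, with observations at 6 h and 24 h post application.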

Chorioallantoic membrane [3] = experiment: Antiangiogenic activity in Leghorn chicken embryo chorioallantoic membrane assessed as reduction in diameter of main blood vessel at 10 nmol after 24 hrs by light microscopic analysis; type: functional, tissue-based; conditions: Gallus gallus; procedure, shortened: as §2
Chorioallantoic membrane [4] = experiment: Antiangiogenic activity in Leghorn chicken embryo chorioallantoic membrane assessed as disruption of smaller blood vessels at 10 nmol after 6 hrs by light microscopic analysis; type: functional, tissue-based; conditions: Gallus gallus; procedure, shortened: as §2
Chorioallantoic membrane [5] = experiment: Antiangiogenic activity in Leghorn chicken embryo chorioallantoic membrane assessed as induction of hemorrhages at 10 nmol after 24 hrs by light microscopic analysis; type: functional, tissue-based; conditions: Gallus gallus; procedure, shortened: as §2
Chorioallantoic membrane [6] = experiment: Antiangiogenic activity in Leghorn chicken embryo chorioallantoic membrane assessed as disruption of smaller blood vessels at 10 nmol after 24 hrs by light microscopic analysis; type: functional, tissue-based; conditions: Gallus gallus; procedure, shortened: as §2
A2780 [7] = experiment: Antivascular activity against human A2780 cells xenografted in nude mouse assessed as tumor discoloration at 200 mg/kg administered on every other day and measured after 24 hrs; type: functional, organism-based; conditions: in the assay text read “administered as single dose” for “administered on every other day”
Procedure, shortened: (§3)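 Mice bore A2780 tumor xenografts. Compound was formulated in tween80/ethanol (1:1) and injected as single doses. Tumors were inspected for discoloration as a sign of vascular disruption, and treated tumors were examined histologically for hemorrhage and necrosis.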

Chorioallantoic membrane [8] = experiment: Antiangiogenic activity in Leghorn chicken embryo chorioallantoic membrane assessed as effect on blood vessel length at 10 nmol after 6 hrs by light microscopic analysis; type: functional, tissue-based; conditions: Gallus gallus; procedure, shortened: as §2
Chorioallantoic membrane [9] = experiment: Antiangiogenic activity in Leghorn chicken embryo chorioallantoic membrane assessed as effect on blood vessel length at 5 nmol after 6 hrs by light microscopic analysis; type: functional, tissue-based; conditions: Gallus gallus; procedure, shortened: as §2
Chorioallantoic membrane [10] = experiment: Antiangiogenic activity in Leghorn chicken embryo chorioallantoic membrane assessed as disruption of smaller blood vessels at 5 nmol after 6 hrs by light microscopic analysis; type: functional, tissue-based; conditions: Gallus gallus; procedure, shortened: as §2
A2780 [11] = experiment: Antivascular activity against human A2780 cells xenografted in nude mouse assessed as induction of hemorrhages at tumor core at 100 mg/kg administered on every other day and measured after 24 hrs by H and E staining based histopathological analysis; type: functional, organism-based
A2780 [12] = experiment: Antivascular activity against human A2780 cells xenografted in nude mouse assessed as induction of necrosis at tumor core at 100 mg/kg […] and measured after 24 hrs by H and E staining based histopathological analysis; type: functional, organism-based; procedure, shortened: as §3
Chorioallantoic membrane [13] = experiment: Antiangiogenic activity in Leghorn chicken embryo chorioallantoic membrane assessed as disruption of smaller blood vessels at 5 nmol after 24 hrs by light microscopic analysis; type: functional, tissue-based; conditions: Gallus gallus; procedure, shortened: as §2
Chorioallantoic membrane [14] = experiment: Antiangiogenic activity in Leghorn chicken embryo chorioallantoic membrane assessed as reduction in blood vessel area at 5 nmol after 6 hrs by light microscopic analysis relative to control; type: functional, tissue-based; parameters: scale not given: the % may be the effect or the level left; conditions: Gallus gallus; procedure, shortened: as §1
Chorioallantoic membrane [15] = experiment: Antiangiogenic activity in Leghorn chicken embryo chorioallantoic membrane assessed as induction of hemorrhages at 5 nmol after 24 hrs by light microscopic analysis; type: functional, tissue-based; conditions: Gallus gallus; procedure, shortened: as §2
A2780cis = experiment: Antitumor activity against human A2780cis xenografted in nude mouse at 60 mg/kg, ip administered on day 0, 4, 11 and 16; type: functional, organism-based
Chorioallantoic membrane [16] = experiment: Antiangiogenic activity in Leghorn chicken embryo chorioallantoic membrane assessed as reduction in diameter of main blood vessel at 5 nmol after 24 hrs by light microscopic analysis; type: functional, tissue-based; conditions: Gallus gallus; procedure, shortened: as §2
Chorioallantoic membrane [17] = experiment: Antiangiogenic activity in Leghorn chicken embryo chorioallantoic membrane assessed as induction of hemorrhages at 5 nmol after 6 hrs by light microscopic analysis; type: functional, tissue-based; conditions: Gallus gallus; procedure, shortened: as §2

| SMILES | Activity (Chorioallantoic membrane [1]) [%] | Activity (Chorioallantoic membrane [2]) | Activity (Chorioallantoic membrane [3]) | Activity (Chorioallantoic membrane [4]) | Activity (Chorioallantoic membrane [5]) | Activity (Chorioallantoic membrane [6]) | Activity (A2780 [7]) | Activity (Chorioallantoic membrane [8]) | Activity (Chorioallantoic membrane [9]) | Activity (Chorioallantoic membrane [10]) | Activity (A2780 [11]) | Activity (A2780 [12]) | Activity (Chorioallantoic membrane [13]) | Activity (Chorioallantoic membrane [14]) [%] | Activity (Chorioallantoic membrane [15]) | Activity (A2780cis) | Activity (Chorioallantoic membrane [16]) | Activity (Chorioallantoic membrane [17]) |
| --- | --- | --- | --- | --- | --- | --- | --- | --- | --- | --- | --- | --- | --- | --- | --- | --- | --- | --- |
| N#CC1=C(N)Oc2c(ccc3ccccc23)C1c1cccc([N+](=O)[O-])c1 (stereo not drawn) | 32 | Active | Active | Active | inactive | inactive | inactive | Active |  |  |  |  |  |  |  |  |  |  |
| N#CC1=C(N)Oc2c(ccc3ccccc23)C1c1cc(F)cc(F)c1 (stereo not drawn) |  |  |  |  |  |  |  |  | Active | Active | Active | Active | inactive | 59 | inactive | Active | Active | Active |
